IC50, inhibition and Activity data for 2 compounds are collected here from ChEMBL document CHEMBL1781874, “Cytotoxic triterpenoids from the stems of Microtropis japonica” (J Nat Prod, 2009).

For assay [1], the system named is HL-60. Kind of assay: Cytotoxicity against human HL60 cells after 24 hrs by MTT assay. It counts as functional, cell-based. To be noted: HL-60, 24 h. In outline:
(§1)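 MTT viability read-out on human cancer cell lines (Ca9-22 gingival, HL60 leukemia, HepG2 hepatoma), run to a previously published protocol.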

For a further assay, the system named is HepG2. Kind of assay: Cytotoxicity against human HepG2 cells after 24 hrs by MTT assay. The note with it: HepG2, 24 h. It counts as functional, cell-based. The method in brief:
as §1

Assay [2] deals with Histone deacetylase (Homo sapiens) (UniProt Q13547+O15379+Q9UBN7+Q92769+Q9UQL6+Q8WUI4+Q9BY41+Q96DB2+P56524+Q9UKV0+Q969S8). To be noted: HL-60, at 20 µg/mL.
In assay [3] the test system is HL-60. The experiment in a line: Effect on Bcl2 expression in human HL60 cells by Western blotting analysis. Type of assay: functional, cell-based. The method in brief: (§2)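 Cells lysed for 30 min in RIPA buffer (PBS, 1% NP-40, 0.5% deoxycholate, 0.1% SDS, 1 mM orthovanadate, 100 μg/mL PMSF, 30 μg/mL aprotinin), then spun at 20000g for 30 min. Supernatant protein quantified by Bio-Rad assay. Equal protein run on 7.5, 10 or 12% SDS-PAGE, transferred to PVDF, blocked 1 h in 5% nonfat milk in TBST.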

Assay [4] addresses Histone deacetylase 4 (Homo sapiens) (UniProt P56524). The experiment in a line: Inhibition of HDAC4 in human HL60 cells at 5 to 20 ug/ml after 24 hrs by Western blotting analysis. The note with it: HL-60. Type of assay: cell-based. The method in brief: as §2
Assay [5] concerns the target Histone deacetylase 3 (Homo sapiens) (UniProt O15379). The experiment in a line: Inhibition of HDAC3 in human HL60 cells at 5 to 20 ug/ml after 24 hrs by Western blotting analysis. It counts as cell-based. The note with it: HL-60. In outline: as §2
Assay [6] concerns HL-60. Kind of assay: Induction of apoptosis in human HL60 cells assessed as PARP cleavage by Western blotting analysis. Type of assay: functional, cell-based. In outline:
as §2

Assay [7] concerns the target Histone deacetylase 1 (Homo sapiens) (UniProt Q13547). Kind of assay: Inhibition of HDAC1 in human HL60 cells at 5 to 20 ug/ml after 24 hrs by Western blotting analysis. It counts as cell-based. The note with it: HL-60. In outline: as §2
The test system of assay [8] is HL-60. The experiment in a line: Induction of apoptosis in human HL60 cells assessed as increase in Bax expression by Western blotting analysis. Type of assay: functional, cell-based. In outline:
as §2

The target of assay [9] is T1, Protein deacetylase HDAC6 (Homo sapiens) (UniProt Q9UBN7).
T1 sequence (whole entry): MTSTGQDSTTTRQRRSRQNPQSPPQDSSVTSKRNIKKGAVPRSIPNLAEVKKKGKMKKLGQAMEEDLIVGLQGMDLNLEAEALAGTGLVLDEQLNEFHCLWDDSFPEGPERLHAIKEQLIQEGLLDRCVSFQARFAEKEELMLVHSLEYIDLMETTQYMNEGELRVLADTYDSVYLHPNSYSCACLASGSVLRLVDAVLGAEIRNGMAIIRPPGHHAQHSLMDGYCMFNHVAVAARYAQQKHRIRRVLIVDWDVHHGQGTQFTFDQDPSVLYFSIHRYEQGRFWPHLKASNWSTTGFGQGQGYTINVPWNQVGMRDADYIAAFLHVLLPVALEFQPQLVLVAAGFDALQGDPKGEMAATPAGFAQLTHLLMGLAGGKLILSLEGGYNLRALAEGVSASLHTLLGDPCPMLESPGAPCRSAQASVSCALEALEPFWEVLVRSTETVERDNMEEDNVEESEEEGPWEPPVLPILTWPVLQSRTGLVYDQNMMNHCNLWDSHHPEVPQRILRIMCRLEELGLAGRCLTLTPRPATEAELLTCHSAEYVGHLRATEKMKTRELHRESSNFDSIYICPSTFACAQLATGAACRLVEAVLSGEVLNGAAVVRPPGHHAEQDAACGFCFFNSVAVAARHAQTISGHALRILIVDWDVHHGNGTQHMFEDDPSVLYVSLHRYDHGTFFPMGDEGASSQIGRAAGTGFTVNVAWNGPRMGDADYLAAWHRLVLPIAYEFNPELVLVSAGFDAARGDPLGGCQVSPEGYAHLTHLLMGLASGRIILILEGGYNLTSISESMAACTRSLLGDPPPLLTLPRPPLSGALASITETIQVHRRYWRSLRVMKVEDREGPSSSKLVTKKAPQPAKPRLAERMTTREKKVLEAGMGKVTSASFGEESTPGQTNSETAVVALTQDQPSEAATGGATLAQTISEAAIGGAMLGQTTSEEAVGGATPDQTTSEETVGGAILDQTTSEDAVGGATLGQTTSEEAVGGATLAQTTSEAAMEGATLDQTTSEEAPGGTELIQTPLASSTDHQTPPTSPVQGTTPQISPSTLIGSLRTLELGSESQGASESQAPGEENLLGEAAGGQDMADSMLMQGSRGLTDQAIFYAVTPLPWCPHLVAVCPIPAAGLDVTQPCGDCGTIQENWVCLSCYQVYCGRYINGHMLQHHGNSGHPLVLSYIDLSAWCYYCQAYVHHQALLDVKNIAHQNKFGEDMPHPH
The experiment in a line: Inhibition of HDAC6 in human HL60 cells at 5 to 20 ug/ml after 24 hrs by Western blotting analysis. Type of assay: cell-based. To be noted: HL-60. In outline: as §2

In assay [10] the target is Histone deacetylase 5 (Homo sapiens) (UniProt Q9UQL6). The experiment in a line: Inhibition of HDAC5 in human HL60 cells at 5 to 20 ug/ml after 24 hrs by Western blotting analysis. Type of assay: cell-based. The note with it: HL-60. The method in brief:
as §2

Another assay has as its system Ca9-22. The experiment in a line: Cytotoxicity against human Ca9-22 cells after 24 hrs by MTT assay. Type of assay: functional, cell-based. To be noted: Ca9-22, 24 h. In outline:
as §1

Converted amounts (≈) assume the structure as drawn. The source made the active and inactive calls. The rule behind the calls is not given here.

Chain of Histone deacetylase 3 (Homo sapiens) (O15379 whole entry): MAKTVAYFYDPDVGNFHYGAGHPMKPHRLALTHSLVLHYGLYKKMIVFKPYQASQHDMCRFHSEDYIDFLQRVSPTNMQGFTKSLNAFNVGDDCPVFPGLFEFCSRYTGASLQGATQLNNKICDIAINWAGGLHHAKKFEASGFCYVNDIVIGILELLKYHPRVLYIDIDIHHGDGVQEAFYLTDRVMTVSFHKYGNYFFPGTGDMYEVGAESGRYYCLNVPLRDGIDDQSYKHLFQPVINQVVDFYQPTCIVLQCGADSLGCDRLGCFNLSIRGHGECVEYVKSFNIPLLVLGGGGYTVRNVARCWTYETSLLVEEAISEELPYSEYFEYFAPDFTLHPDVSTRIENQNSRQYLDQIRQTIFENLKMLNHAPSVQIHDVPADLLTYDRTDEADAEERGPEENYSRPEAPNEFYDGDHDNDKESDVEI
Chain of Histone deacetylase 5 (Homo sapiens) (Q9UQL6 whole entry): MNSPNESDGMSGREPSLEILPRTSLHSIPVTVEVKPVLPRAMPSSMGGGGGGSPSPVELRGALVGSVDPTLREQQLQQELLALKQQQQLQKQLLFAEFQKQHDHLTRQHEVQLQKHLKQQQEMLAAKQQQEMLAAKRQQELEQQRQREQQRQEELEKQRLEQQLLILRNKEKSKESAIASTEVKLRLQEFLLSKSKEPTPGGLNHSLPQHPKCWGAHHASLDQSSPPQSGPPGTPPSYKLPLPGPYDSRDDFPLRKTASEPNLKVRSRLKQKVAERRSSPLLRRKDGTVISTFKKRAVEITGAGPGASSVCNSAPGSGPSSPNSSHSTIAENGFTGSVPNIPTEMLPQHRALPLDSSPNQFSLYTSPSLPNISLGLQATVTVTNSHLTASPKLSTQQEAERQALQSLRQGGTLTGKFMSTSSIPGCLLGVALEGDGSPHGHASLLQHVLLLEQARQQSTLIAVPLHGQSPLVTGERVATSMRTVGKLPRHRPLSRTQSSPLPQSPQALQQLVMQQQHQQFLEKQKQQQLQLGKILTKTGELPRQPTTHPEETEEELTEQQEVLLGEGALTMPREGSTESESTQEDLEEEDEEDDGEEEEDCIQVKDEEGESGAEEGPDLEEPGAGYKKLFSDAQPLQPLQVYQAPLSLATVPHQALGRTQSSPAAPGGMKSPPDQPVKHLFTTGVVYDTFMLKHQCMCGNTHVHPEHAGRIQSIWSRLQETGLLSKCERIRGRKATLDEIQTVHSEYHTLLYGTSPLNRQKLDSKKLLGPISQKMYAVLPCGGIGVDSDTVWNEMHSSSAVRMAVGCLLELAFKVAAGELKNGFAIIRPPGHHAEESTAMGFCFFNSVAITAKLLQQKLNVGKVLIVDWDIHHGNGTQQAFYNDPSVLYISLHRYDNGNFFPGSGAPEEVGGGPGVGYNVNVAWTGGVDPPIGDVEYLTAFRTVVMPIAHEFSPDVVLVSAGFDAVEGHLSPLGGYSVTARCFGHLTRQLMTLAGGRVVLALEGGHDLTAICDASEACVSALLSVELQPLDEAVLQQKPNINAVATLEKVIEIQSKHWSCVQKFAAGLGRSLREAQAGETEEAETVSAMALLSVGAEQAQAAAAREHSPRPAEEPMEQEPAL
Chain of Histone deacetylase 1 (Homo sapiens) (Q13547 whole entry): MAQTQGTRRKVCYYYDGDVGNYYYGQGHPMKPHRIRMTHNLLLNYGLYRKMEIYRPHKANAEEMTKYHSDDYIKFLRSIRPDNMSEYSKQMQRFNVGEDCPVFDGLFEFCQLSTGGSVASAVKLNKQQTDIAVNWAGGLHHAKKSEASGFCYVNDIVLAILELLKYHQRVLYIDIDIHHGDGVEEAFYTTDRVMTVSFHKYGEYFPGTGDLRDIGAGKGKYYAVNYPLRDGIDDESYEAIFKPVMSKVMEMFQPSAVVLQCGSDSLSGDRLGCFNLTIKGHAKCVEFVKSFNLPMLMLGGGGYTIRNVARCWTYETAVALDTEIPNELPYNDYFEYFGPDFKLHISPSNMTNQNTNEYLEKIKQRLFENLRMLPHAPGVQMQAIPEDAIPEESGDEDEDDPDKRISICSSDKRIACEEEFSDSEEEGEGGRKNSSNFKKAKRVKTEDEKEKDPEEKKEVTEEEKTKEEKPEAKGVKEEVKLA
Chain of Histone deacetylase 4 (Homo sapiens) (P56524 whole entry): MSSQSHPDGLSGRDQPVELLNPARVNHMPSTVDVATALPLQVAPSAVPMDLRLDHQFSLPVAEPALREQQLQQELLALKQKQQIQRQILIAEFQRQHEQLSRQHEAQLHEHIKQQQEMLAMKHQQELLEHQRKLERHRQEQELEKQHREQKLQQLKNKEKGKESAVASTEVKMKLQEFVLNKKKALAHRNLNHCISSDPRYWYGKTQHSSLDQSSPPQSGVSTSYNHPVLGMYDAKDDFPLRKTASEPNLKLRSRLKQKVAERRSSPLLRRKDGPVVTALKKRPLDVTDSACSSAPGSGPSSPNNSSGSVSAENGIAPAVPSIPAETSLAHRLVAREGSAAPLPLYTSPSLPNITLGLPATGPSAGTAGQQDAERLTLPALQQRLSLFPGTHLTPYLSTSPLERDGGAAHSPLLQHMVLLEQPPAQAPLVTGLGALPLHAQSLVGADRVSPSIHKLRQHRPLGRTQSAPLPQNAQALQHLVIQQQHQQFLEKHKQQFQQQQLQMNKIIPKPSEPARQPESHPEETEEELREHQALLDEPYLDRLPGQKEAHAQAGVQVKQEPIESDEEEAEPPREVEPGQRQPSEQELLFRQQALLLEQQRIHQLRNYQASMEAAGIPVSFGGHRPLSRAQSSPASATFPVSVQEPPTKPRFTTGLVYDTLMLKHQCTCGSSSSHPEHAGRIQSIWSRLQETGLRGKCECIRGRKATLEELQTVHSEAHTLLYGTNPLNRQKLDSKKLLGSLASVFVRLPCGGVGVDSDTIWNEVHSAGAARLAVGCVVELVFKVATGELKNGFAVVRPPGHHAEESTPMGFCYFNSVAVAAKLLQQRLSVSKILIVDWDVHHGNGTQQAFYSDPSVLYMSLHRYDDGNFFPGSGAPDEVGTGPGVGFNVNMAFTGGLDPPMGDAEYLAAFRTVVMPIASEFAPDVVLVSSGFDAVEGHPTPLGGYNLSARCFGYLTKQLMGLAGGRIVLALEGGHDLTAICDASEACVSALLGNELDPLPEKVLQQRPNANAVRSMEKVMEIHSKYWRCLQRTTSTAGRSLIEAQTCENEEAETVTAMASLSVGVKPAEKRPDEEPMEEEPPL

In the case of `CO[C@@H]1C(O)=C2[C@@H]3[C@@H](C)[C@H](C)CC[C@]3(C)CC[C@@]2(C)[C@]2(C)CC[C@@H]3[C@](C)(CCC(=O)[C@@]3(C)CO)[C@@H]12`, the figures for the IC50 with HL-60 [1] and with HepG2 were 5.1 µg/mL (≈ 10.5 µM) and 7.7 µg/mL (≈ 15.8 µM), respectively.
On to `C[C@H]1[C@H](C)CC[C@]2(C(=O)O)CC[C@]3(C)C(=CC[C@@H]4[C@@]5(C)CC[C@H](O)C(C)(C)[C@@H]5CC[C@]43C)[C@H]12` [URSOLIC ACID], for which the values for the IC50 with HL-60 [1] and in the assay with Ca9-22 were 8.7 µg/mL (≈ 19 µM) and 5.9 µg/mL (≈ 12.9 µM), respectively. The inhibition result in assay [2], in [4], in assay [5], in [7], in assay [9] and in assay [10] was “Active” each time. Besides, the result in the assay with HL-60 [3] was inactive. The result in the assay with HL-60 [6] and in the assay with HL-60 [8] was Active.
